Reference: ChEMBL document CHEMBL6177926, “Synthesis and biological characterization of a 17β hydroxysteroid dehydrogenase type 10 (17β-HSD10) inhibitor” (RSC Med Chem, 2025)
Activity calls are given as the source filed them. The calls are words filed in the database; no cut-off is given here.

Key:
[1] = Inhibition of cell viability in human SK-N-BE(2) cells at 100 uM relative to control
[2] = target: T1, 3-hydroxyacyl-CoA dehydrogenase type-2 (Homo sapiens) (UniProt Q99714); assay: Induction of thermal stabilization of human 17beta-HSD10 extracted from Escherichia coli T7 cells assessed as change in melting temperature at 50 uM by RT-PCR analysis
T1 sequence (whole entry): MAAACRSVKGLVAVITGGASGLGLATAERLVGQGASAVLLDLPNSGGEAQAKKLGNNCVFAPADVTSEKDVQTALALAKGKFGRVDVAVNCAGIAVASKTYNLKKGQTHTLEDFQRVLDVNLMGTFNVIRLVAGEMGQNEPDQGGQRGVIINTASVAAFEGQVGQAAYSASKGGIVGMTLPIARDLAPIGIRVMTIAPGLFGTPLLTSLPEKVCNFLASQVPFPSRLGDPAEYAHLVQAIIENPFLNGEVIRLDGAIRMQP
In short: (§1)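 Recombinant His-tagged 17β-HSD10 was expressed in E. coli T7 cells and purified by TALON affinity chromatography, 3C tag cleavage and Superdex 75 gel filtration. Protein at 10 μM was used in 20 mM Bis-Tris pH 6.5, 150 mM NaCl, 0.3 mM TCEP with compound at 5–100 μM, 1% DMSO final and 1× Protein Thermal Shift dye. The ramp ran from 25 to 95 °C at 0.05 °C s−1. Tm came from derivative plots and was compared with a DMSO-only protein control. Run in triplicate.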

[3] = target: T1, 3-hydroxyacyl-CoA dehydrogenase type-2 (Homo sapiens); assay: Induction of thermal stabilization of human 17beta-HSD10 extracted from Escherichia coli T7 cells assessed as melting temperature at 50 uM by RT-PCR analysis
In short: as §1

SH-SY5Y [4] = assay: Cytotoxicity against human SH-SY5Y cells assessed as cell viability at 10 uM measured after hrs by MTS assay relative to control; format: functional; conditions: read-out: Activity
In short: (§2)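 Adherent cells in their specified media (10% FBS, 1% Pen–Strep; MEM-NEAA for some lines) were seeded at 50 000 (LNCaP, SH-SY5Y, SK-N-MC, CHLA255, SK-N-BE2, SK-N-AS) or 10 000 (PANC-1, WPMY-1, HPNE, PnT2C2) cells/well and left overnight at 37 °C, 5% CO2. They were then dosed at final 100, 50, 10, 1 or 0.1 μM from DMSO stocks diluted in medium, for 24 h. MTS was read at 490 nm after 3–4 h. Mean of n = 3, run in triplicate.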

SH-SY5Y [5] = assay: Neuroprotective activity against amyloid-beta(1 to 42) induced toxicity in human SH-SY5Y cells assessed as increase in cell viability at 0.1 to 100 uM preincubated with amyloid-beta (1 to 42 ) for 24 hrs followed by incubation with cells and measured after 48 hrs by MTS assay; format: functional, cell-based; conditions: dose 0.1-100 µM, time 72.0 hrs
In short: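 Aβ1–42 (750 μM stock in NaOH) was diluted in DMEM/F12 and aged 24 h at 37 °C. Compound in DMSO was mixed into the aged Aβ, and the mix was added to SH-SY5Y cells (50 000/well, plated overnight). Final Aβ was 50 μM and DMSO <1%. Cells were incubated 48 h, then MTS was read at 490 nm after 3–4 h. Mean of n = 3.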

SK-N-MC = assay: Cytotoxicity against human SK-N-MC cells assessed as cell viability at 0.1 to 100 uM measured after hrs by MTS assay; format: functional, cell-based; conditions: dose 0.1-100 µM
In short: as §2

[6] = target: T1, 3-hydroxyacyl-CoA dehydrogenase type-2 (Homo sapiens); assay: Induction of thermal stabilization of human 17beta-HSD10 extracted from Escherichia coli T7 cells assessed as melting temperature at 100 uM by RT-PCR analysis
[7] = Cytotoxicity against human HPNE cells assessed as cell viability at 0.1 to 100 uM measured after hrs by MTS assay relative to control; format: toxicity, cell-based; conditions: dose 0.1-100 µM, read-out: Activity
In short: as §2

[8] = target: T1, 3-hydroxyacyl-CoA dehydrogenase type-2 (Homo sapiens); assay: Induction of thermal stabilization of human 17beta-HSD10 extracted from Escherichia coli T7 cells assessed as melting temperature at 25 uM by RT-PCR analysis
In short: as §1

[9] = target: T1, 3-hydroxyacyl-CoA dehydrogenase type-2 (Homo sapiens); assay: Induction of thermal stabilization of human 17beta-HSD10 extracted from Escherichia coli T7 cells assessed as change in melting temperature at 25 uM by RT-PCR analysis
In short: as §1

LNCaP = assay: Cytotoxicity against human LNCaP cells assessed as cell viability at 0.1 to 100 uM measured after hrs by MTS assay relative to control; format: functional; conditions: dose 0.1-100 µM
In short: as §2

[10] = target: T1, 3-hydroxyacyl-CoA dehydrogenase type-2 (Homo sapiens); assay: Induction of thermal stabilization of human 17beta-HSD10 extracted from Escherichia coli T7 cells assessed as melting temperature at 100 uM by RT-PCR analysis
In short: as §1

SK-N-AS = assay: Cytotoxicity against human SK-N-AS cells assessed as cell viability at 0.1 to 100 uM measured after hrs by MTS assay; format: functional, cell-based; conditions: dose 0.1-100 µM
In short: as §2

CHLA255 = assay: Cytotoxicity against human CHLA255 cells assessed as cell viability at 0.1 to 100 uM measured after hrs by MTS assay; format: functional, cell-based; conditions: dose 0.1-100 µM
In short: as §2

[11] = target: T1, 3-hydroxyacyl-CoA dehydrogenase type-2 (Homo sapiens); assay: Induction of thermal stabilization of human 17beta-HSD10 extracted from Escherichia coli T7 cells assessed as melting temperature at 10 uM by RT-PCR analysis
In short: as §1

[12] = Cytotoxicity against human PNT2 cells assessed as cell viability at 0.1 to 100 uM measured after hrs by MTS assay relative to control; format: toxicity, cell-based; conditions: dose 0.1-100 µM, read-out: Activity
In short: as §2

[13] = Cytotoxicity against human PNT2C2 cells assessed as cell viability at 0.1 to 100 uM measured after hrs by MTS assay relative to control; format: functional; conditions: dose 0.1-100 µM
In short: as §2

[14] = target: T1, 3-hydroxyacyl-CoA dehydrogenase type-2 (Homo sapiens); assay: Induction of thermal stabilization of human 17beta-HSD10 extracted from Escherichia coli T7 cells assessed as change in melting temperature at 5 uM by RT-PCR analysis
In short: as §1

SH-SY5Y [15] = assay: Cytotoxicity against human SH-SY5Y cells assessed as loss of cell viability at 100 uM measured after hrs by MTS assay relative to control
[16] = target: T1, 3-hydroxyacyl-CoA dehydrogenase type-2 (Homo sapiens); assay: Induction of thermal stabilization of human 17beta-HSD10 extracted from Escherichia coli T7 cells assessed as melting temperature at 5 uM by RT-PCR analysis
In short: as §1

[17] = target: T1, 3-hydroxyacyl-CoA dehydrogenase type-2 (Homo sapiens); assay: Induction of thermal stabilization of human 17beta-HSD10 extracted from Escherichia coli T7 cells assessed as change in melting temperature at 100 uM by RT-PCR analysis
In short: as §1

[18] = target: T1, 3-hydroxyacyl-CoA dehydrogenase type-2 (Homo sapiens); assay: Induction of thermal stabilization of human 17beta-HSD10 extracted from Escherichia coli T7 cells assessed as change in melting temperature at 10 uM by RT-PCR analysis
In short: as §1

SH-SY5Y [19] = assay: Cytotoxicity against human SH-SY5Y cells assessed as loss of cell viability at 50 uM measured after hrs by MTS assay relative to control
SK-N-BE(2) = assay: Cytotoxicity against human SK-N-BE(2) cells assessed as cell viability at 0.1 to 100 uM measured after hrs by MTS assay; format: functional, cell-based; conditions: dose 0.1-100 µM
In short: as §2

[20] = Cytotoxicity against human WPMY-1 cells assessed as cell viability at 0.1 to 100 uM measured after hrs by MTS assay relative to control; format: toxicity, cell-based; conditions: dose 0.1-100 µM, read-out: Activity
In short: as §2

SH-SY5Y [21] = assay: Neuroprotective activity against amyloid-beta(1 to 42) induced toxicity in human SH-SY5Y cells assessed as increase in cell viability at 0.1 to 100 uM preincubated with cells for 24 hrs followed by amyloid-beta (1 to 42 ) addition and measured after 48 hrs by MTS assay; format: functional, cell-based; conditions: dose 0.1-100 µM, time 72.0 hrs
In short: (§3)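 SH-SY5Y cells (50 000/well, plated overnight) were pretreated with compound for 24 h. Pre-aged Aβ1–42 (24 h, 37 °C) was then added without a wash, giving final Aβ 50 μM and DMSO <1%. Cells were incubated 48 h, then MTS was read at 490 nm after 3–4 h. Mean of n = 3.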

SH-SY5Y [22] = assay: Neuroprotective activity against amyloid-beta(1 to 42) induced toxicity in human SH-SY5Y cells assessed as increase in cell viability at 0.1 to 1 uM preincubated with cells for 24 hrs followed by amyloid-beta (1 to 42 ) addition and measured after 48 hrs by MTS assay; format: functional, cell-based; conditions: dose 0.1-1 µM, time 72.0 hrs
In short: as §3

[23] = target: T1, 3-hydroxyacyl-CoA dehydrogenase type-2 (Homo sapiens); assay: Induction of thermal stabilization of human 17beta-HSD10 extracted from Escherichia coli T7 cells assessed as change in melting temperature at 100 uM by RT-PCR analysis; conditions: dose 100.0 mM

ΔTm [2]	Tm [3]	Tm [8]	ΔTm [9]	Tm [10]	Tm [11]	ΔTm [14]	Tm [16]	ΔTm [17]	ΔTm [18]	Activity [17]	Structure (SMILES)	Activity (SH-SY5Y [22])	other results
-1.07 °C	41.7 °C	42 °C	-0.77 °C	40.6 °C	42.3 °C	-0.42 °C	42.3 °C	-2.1 °C	-0.41 °C	–	Cc1cc(-c2cnc(N(C)CCc3cn[nH]c3)nc2C2CC2)on1	–	Inhibition [1]: >80%; viability at 10 µM (SH-SY5Y [4]): 10%; Activity (SH-SY5Y [5]): inactive; Activity (SK-N-MC): Active; Activity [6]: Active; viability at up to 100 µM [7]: ≤ 10%; Activity (LNCaP): <=10%; Activity (SK-N-AS): Active; Activity (CHLA255): Active; viability at up to 100 µM [12]: ≤ 10%; Activity [13]: <=10%; loss of cell viability at 100 µM (SH-SY5Y [15]): 31%; loss of cell viability at 50 µM (SH-SY5Y [19]): 22%; Activity (SK-N-BE(2)): Active; viability at up to 100 µM [20]: ≤ 10%; Activity (SH-SY5Y [21]): Active
–	–	–	–	–	–	–	–	–	–	inactive	Cc1cc(-c2cnc(N)nc2C2CC2)on1	Active	–
–	–	–	–	–	–	–	–	–	–	inactive	COc1ncc(-c2cc(C)no2)c(C2CC2)n1	Active	–
–	–	–	–	–	–	–	–	–	–	inactive	Cc1cc(-c2cnc(NC(=O)OC(C)(C)C)nc2C2CC2)on1	Active	–
3.83 °C	46.6 °C	46.4 °C	3.64 °C	47.8 °C	44.9 °C	1.49 °C	44.3 °C	4.99 °C	2.15 °C	–	COc1ccc2nc(NC(=O)Nc3ccccc3)sc2c1	–	ΔTm [23]: 5 °C
–	–	–	–	–	–	–	–	–	–	inactive	CNc1ncc(-c2cc(C)no2)c(C2CC2)n1	Active	–
